# High-throughput results as filed in PubChem.
# SENP1 inh: blocks the human SENP1 SUMO protease catalytic domain; Q9P0U3; recombinant SENP1 catalytic domain, CyPet-SUMO1-YPet FRET cleavage; inhibition, % at 10 µM; 360,000 tested, 0.21% active; AID 624204;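 active means inhibition at least 30% at 10 µM, raw YFP signal under a set limit, fluorescence ratio 0.5 to 1.5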;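 further: 0% = enzyme with DMSO and 100% = no enzyme wells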
#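 Test system: human SENP1 catalytic domain; medium: Tris pH 8 buffer plus EDTA, NaCl, BME, BSA, NP40, catalase; incubation: 50 min reaction at room temperature; technique: FRET, CFP and YFP emission; controls: no-enzyme low control and enzyme-plus-DMSO high control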
# SENP8 block-1: SENP8 protease inhibition; Q96LD8; purified SENP8, Z-RLRGG-aminoluciferin cleavage, luminescence; inhibition, % at 10 µM; 330,000 tested, 1.2% active; AID 2540; in the data active means inhibition above about 50%
# SENP7 block: blocks the human protease SENP7; AID 434973; inhibition, % at 5 µM; 330,000 tested, 1.5% active; Q9BQF6; recombinant SENP7, Z-RLRGG-aminoluciferin luminescence, 40 min;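 active means inhibition above about 50% at the single test dose, limit read from the data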;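 further: plate controls were DMSO with enzyme for no effect and no enzyme buffer wells for full effect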
# SENP8 block-2: SENP8 (human) protease inhibition; inhibition, % at 20 µM; Q96LD8; recombinant SENP8, Nedd8 substrate fluorescence; 360,000 tested, 0.64% active; AID 602440; in the data active means inhibition mostly above about 40%, no sharp cut-off; inactive means mostly below about 27%
# Apaf1 inhib: inhibitors of human Apaf-1 apoptosome | O14727 | reconstituted apoptosome caspase-3 activity, DEVD-Rh110 fluorescence | inhibition, % at 20 µM | 330,000 tested, 0.71% active; active means inhibition of at least 40% at 20 µM;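 further: plate controls were DMSO wells for no effect and DEVD-CHO caspase inhibitor wells for full effect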
# Target sequence (O14727 whole entry, looked up): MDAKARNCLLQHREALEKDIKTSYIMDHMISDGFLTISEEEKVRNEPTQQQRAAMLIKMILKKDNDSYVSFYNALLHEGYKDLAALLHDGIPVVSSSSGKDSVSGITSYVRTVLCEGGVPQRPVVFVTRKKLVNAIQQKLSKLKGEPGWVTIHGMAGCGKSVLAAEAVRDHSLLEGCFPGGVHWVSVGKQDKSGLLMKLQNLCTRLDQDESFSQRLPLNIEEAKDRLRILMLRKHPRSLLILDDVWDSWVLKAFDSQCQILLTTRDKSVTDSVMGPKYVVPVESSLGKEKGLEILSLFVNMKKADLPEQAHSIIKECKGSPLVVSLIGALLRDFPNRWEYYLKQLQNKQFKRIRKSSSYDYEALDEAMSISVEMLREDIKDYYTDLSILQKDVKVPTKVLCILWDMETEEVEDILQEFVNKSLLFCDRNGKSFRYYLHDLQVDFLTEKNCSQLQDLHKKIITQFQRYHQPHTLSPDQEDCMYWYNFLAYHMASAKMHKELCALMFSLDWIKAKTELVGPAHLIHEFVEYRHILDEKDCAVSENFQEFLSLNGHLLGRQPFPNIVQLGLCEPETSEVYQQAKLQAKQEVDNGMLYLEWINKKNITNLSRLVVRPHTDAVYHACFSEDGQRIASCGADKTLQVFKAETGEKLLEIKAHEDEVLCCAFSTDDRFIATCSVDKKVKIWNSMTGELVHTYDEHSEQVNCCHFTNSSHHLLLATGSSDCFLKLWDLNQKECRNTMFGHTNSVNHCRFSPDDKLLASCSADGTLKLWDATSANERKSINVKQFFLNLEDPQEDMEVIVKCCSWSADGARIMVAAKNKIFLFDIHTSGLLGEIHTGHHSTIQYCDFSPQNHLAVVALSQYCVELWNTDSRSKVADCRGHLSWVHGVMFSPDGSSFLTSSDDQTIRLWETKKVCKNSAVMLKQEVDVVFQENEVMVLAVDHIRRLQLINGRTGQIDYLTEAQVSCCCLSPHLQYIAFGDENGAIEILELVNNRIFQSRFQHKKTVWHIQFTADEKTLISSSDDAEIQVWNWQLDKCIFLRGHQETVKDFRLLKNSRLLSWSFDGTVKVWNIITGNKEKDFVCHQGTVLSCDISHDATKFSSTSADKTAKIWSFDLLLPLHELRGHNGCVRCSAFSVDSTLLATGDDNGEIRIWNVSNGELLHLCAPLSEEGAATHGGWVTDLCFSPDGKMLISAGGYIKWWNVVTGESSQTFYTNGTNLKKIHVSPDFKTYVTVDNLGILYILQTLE
#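 Medium: Hepes buffer, pH 7.5 / System: biochemical Apaf-1 apoptosome reconstitution / Measured by: Rh110 fluorescence, excitation 480 nm, emission 540 nm / Times: compound with Apaf-1, dATP, procaspase-3 30 min, then 50 min reaction, room temperature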
# SENP6 block: SENP6 protease inhibition; Q9GZR1; Recombinant SENP6 catalytic domain, aminoluciferin luminescence; inhibition, % at 10 µM; 330,000 tested, 1.8% active; AID 2599;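 active means inhibition above about 50% at the single tested dose, limit read from the data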;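 further: plate controls were DMSO wells with enzyme for no effect and DMSO wells lacking enzyme for full effect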
# SENP8 conf: human SENP8 inhibition, confirmed. shares compounds with SENP7 block. Recombinant SENP8, Z-RLRGG-aminoluciferin luminescence, 60 min. inhibition, % at 12.5 µM. 6,200 tested, 40% active;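 active means mean inhibition across replicates above about 50%, limit read from the data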
# SENP6 conf: confirmation of human SENP6 protease inhibitors; inhibition, % at 12.5 µM; 6,200 tested, 58% active; recombinant SENP6, Z-RLRGG-aminoluciferin luminescence; shares compounds with SENP7 block
# SENP7 confirm: human SENP7 inhibition, confirmed | shares compounds with SENP7 block | recombinant SENP7, Z-RLRGG-aminoluciferin luminescence, 40 min | inhibition, % at 12.5 µM | 6,200 tested, 69% active | AID 488917
# Casp3 SENP sel: selectivity test for SENP inhibitors: human caspase-3 inhibition; shares compounds with SENP7 block; 6,200 tested, 60% active; purified caspase-3, Z-DEVD-aminoluciferin luminescence, 60 min; inhibition, % at 12.5 µM;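 active means mean inhibition above about 50%, limit read from the data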;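 further: plate controls were enzyme with DMSO for no effect and wells without caspase-3 for full effect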
# Luc interf: counter-screen for SENP inhibitors: luminescence interference; shares compounds with SENP7 block; Pre-incubated SENP8/Z-RLRGG-aminoluciferin, luciferase luminescence interference; inhibition, % at 12.5 µM; 6,200 tested, 39% active; AID 488919;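 active means mean inhibition above about 50% when retested at one dose, limit read from the data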;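 further: plate controls were DMSO wells with completed reaction for no effect and substrate without enzyme for full effect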
# The depositor's hits bear a star; . = no result shown. Shown are actives, neighbours in structure and some others; about 2.9% of the full set was active somewhere.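 How the source made its calls, unless noted: active means mean inhibition above about 50% in the one-dose retest (limit read from the data); inactive means the rest.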
SMILES,SENP1 inh,SENP8 block-1,SENP7 block,SENP8 block-2,Apaf1 inhib,SENP6 block,SENP8 conf,SENP6 conf,SENP7 confirm,Casp3 SENP sel,Luc interf
COc1ccc(NC(=O)c2ccc(OCC3CCCO3)cc2)cc1Cl (centres undefined),-1,38,67*,-1,9,55*,8,40,73*,39,4
O=C(Nc1ccc(Cl)cn1)c1ccc2ccccc2n1,1,-8,35,16,-9,-15,.,.,.,.,.
O=C(Nc1ccccc1)c1ccc(CSc2ncccn2)cc1,2,85*,91*,16,7,89*,72*,86*,96*,90*,28
CC(=O)Nc1ccc(N=NC2C(=O)N(C(N)=S)N=C2C)cc1 (centres undefined),2,61*,63*,28,-8,70*,64*,64*,90*,90*,25
COc1ccc(COc2ccc3c(C)cc(=O)oc3c2)cc1,2,50*,40,-160,8,70*,6,56*,45,49,38
COc1ccc(CNC(=O)[C@H](Cc2ccccc2)NC(=O)CC[C@H]2O[C@@H](n3ccc(=O)[nH]c3=O)[C@H](O)[C@@H]2O)cc1,-1,.,.,20,.,.,.,.,.,.,.
O=C(N/N=C/c1ccc(OC(=O)c2cccs2)cc1)c1ccccn1,4,13,74*,-17,3,21,8,15,2,7,1
O=C(Nc1ccccc1C(=O)O)c1ccc2ccccc2n1,-2,35,26,-20,2,54*,65*,60*,83*,81*,49
Cc1ccnc(NC(=O)c2cc3cc(F)ccc3s2)c1,-1,73*,73*,-66,14,87*,79*,78*,95*,73*,60*
O=c1oc(-c2cccs2)nc2sc3c(c12)CCCC3,-73,74*,89*,-37,-20,75*,47,49,46,70*,20
Cc1c(C(=O)N2CCCCC2)c(S(=O)(=O)NCc2ccc(Cl)cc2)c(C)n1C,1,4,6,11,-10,11,.,.,.,.,.
Cc1cc(C(=O)C(C(c2ccccc2)N2CCOCC2)N2CCOCC2)ccc1Cl (centres undefined),2,.,.,16,.,.,.,.,.,.,.
CCC(=O)Nc1c(C#N)c2nc3ccccc3nc2n1-c1ccccc1C,-20,-2,4,-337,36,55*,6,1,-3,-3,-2
Cc1ccc(/C=N/Nc2cc(C)nc(N3CCOCC3)n2)cc1,1,-13,4,-3,5,-18,.,.,.,.,.
Cc1ccc(CCC(=O)Nc2nccs2)o1,1,3,92*,13,-5,4,0,-2,-8,-1,-2
Cc1ccsc1/C=C1/C(=O)NN(c2ccccc2)C1=O,0,11,27,28,-7,-2,.,.,.,.,.
O=C(NCc1ccco1)c1cc2ccc(O)cc2oc1=O,-15,95*,96*,-406,-6,98*,99*,100*,103*,99*,99*
CN(C(=O)c1ccc(NC(=O)Cc2ccccc2)cc1)c1ccccc1,1,41,61*,8,15,54*,37,39,74*,65*,59*
COCCNC(=O)C1CCCN(C(=O)c2cc(-c3cccs3)oc2C)CC1 (centres undefined),2,.,.,0,.,.,.,.,.,.,.
COc1cccc(NC(=O)c2ccc(OC(F)(F)F)cc2)c1,1,85*,94*,7,2,88*,66*,79*,98*,87*,38
CC1CCCC(C)N1CCCNC(=O)Cn1c(=O)c2cccn2c2cccnc21 (centres undefined),-52,-13,-6,-34,9,-9,.,.,.,.,.
Cc1ccc(-c2cc(-c3ccc(F)cc3)n[nH]2)c(O)c1,-1,79*,76*,2,8,83*,86*,86*,95*,43,76*
Cc1nc(NC(=O)c2ccccc2)sc1-c1csc(NCCc2ccccc2)n1,-8,30,57*,-31,13,63*,-3,-1,10,46,12
COCCNC(=O)C1CCCN(Cc2ccc(C#N)cc2)CC1 (centres undefined),0,.,.,23,.,.,.,.,.,.,.
CCN(CC)S(=O)(=O)c1ccc(N=NC2=C(O)CCCC2=O)cc1,-1,4,8,19,-11,26,.,.,.,.,.
SMILES,SENP1 inh,SENP8 block-1,SENP7 block,SENP8 block-2,Apaf1 inhib,SENP6 block,SENP8 conf,SENP6 conf,SENP7 confirm,Casp3 SENP sel,Luc interf
COCCN(CCOC)Cc1cc(=O)oc2cc(OC)ccc12,-6,.,.,-265,.,.,.,.,.,.,.
Fc1ccc(/C=C/c2nnc(-c3cccs3)o2)cc1,-1,20,67*,-409,1,61*,0,0,15,27,12
NC(=O)CCn1c2ccccc2c2ccccc21,-1,10,3,-10,-14,-5,.,.,.,.,.
O=C(N/N=C/C(Cl)=C/c1ccccc1)c1ccncc1,0,-2,-1,-5,-5,4,.,.,.,.,.
CSc1ccccc1C(=O)Nc1ccc2c(c1)OCO2,-1,-9,3,-1,-13,-8,.,.,.,.,.
CCOc1cc(/C=N/NC(=O)c2ccccn2)ccc1OC(=O)c1cccs1,2,4,7,-22,12,0,.,.,.,.,.
O=C(N/N=C/c1ccc(OC2CSC2)cc1)c1ccccc1,0,52*,0,15,2,62*,7,3,10,25,-6
COCCN(CCOC)Cc1cc(=O)oc2cc(C)c(C)cc12,-2,.,.,-9,.,.,.,.,.,.,.
CSCc1ccc(C(=O)Nc2ccc(C(N)=O)cc2)cc1,0,74*,86*,3,-3,82*,-11,-3,14,55*,4
CC(=O)c1c(O)cc(O)cc1CC(=O)O,4,6,-2,6,-11,-5,.,.,.,.,.
COc1ccc(NC(=O)O/N=C/c2ccc(Br)cc2)cc1,3,-6,6,28,7,16,.,.,.,.,.
